According to PubChem BioAssay:
Active and inactive are the calls of the source. Cut-off read from the data, not from the text of the source, unless noted: active = inhibition above about 30%; inactive = the rest.

Experiments:
[1] = Her2 expression decrease, cell viability multiplex – SKBR3 breast tumor cells, AlphaScreen, ATP viability, primary screen (AID 461;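 active = Her2 level under about 52% in both replicate screens, with viability over 70% of control, limit read from the data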;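 for Her2 level: lower value means less Her2 protein in the cells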;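 for viability: percent of carrier control wells set as 100% viability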); settings: SKBR3 Her2 protein level, 18-24 h, measured here: SKBR3 viability, ATP luminescence, at 10 µM
[2] = target: Receptor tyrosine-protein kinase erbB-2 (Homo sapiens) (UniProt P04626); assay: as above; settings: 18-24 h, at 10 µM, stronger effect = lower value
Sequence of Receptor tyrosine-protein kinase erbB-2 (Homo sapiens) (P04626 whole entry, looked up): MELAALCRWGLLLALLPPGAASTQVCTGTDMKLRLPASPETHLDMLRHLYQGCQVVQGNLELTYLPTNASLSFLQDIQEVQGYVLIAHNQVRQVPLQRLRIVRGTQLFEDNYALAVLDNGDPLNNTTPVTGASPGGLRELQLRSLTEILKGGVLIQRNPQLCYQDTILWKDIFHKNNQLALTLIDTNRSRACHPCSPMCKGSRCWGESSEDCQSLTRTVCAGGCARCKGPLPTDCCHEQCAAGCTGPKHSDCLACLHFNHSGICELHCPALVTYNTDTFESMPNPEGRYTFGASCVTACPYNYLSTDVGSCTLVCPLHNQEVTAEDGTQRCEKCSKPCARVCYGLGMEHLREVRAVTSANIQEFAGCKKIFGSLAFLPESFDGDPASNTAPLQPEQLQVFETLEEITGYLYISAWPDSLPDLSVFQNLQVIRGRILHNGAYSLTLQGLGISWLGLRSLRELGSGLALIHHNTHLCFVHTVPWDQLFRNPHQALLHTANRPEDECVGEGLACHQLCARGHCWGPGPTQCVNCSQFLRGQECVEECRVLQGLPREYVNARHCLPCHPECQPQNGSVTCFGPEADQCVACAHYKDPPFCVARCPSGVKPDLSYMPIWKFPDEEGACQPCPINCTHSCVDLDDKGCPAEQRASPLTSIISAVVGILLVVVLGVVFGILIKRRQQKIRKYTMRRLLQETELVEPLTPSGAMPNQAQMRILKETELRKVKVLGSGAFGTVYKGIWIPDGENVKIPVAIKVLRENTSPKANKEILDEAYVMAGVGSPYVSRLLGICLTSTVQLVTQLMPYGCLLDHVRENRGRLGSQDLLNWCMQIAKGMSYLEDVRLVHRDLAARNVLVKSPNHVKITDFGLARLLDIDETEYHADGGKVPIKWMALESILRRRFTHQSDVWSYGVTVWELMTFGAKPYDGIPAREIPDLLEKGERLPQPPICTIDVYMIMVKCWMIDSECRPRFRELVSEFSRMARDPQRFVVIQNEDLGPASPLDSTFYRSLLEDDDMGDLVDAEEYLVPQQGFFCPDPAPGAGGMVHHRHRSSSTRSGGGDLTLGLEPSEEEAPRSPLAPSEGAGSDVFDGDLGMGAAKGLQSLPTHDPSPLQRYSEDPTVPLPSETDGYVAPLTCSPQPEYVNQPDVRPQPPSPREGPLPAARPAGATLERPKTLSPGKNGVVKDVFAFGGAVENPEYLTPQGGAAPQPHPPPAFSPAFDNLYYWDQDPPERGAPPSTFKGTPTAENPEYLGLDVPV

[3] = reduced viability of SK-BR-3 breast cancer cells – cell-based, 24 h, human, pilot screen (AID 572;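 active = viability at or below 10% of carrier control in both of two separate runs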;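 note: compound exposure lasted between 18 and 24 h rather than exactly 24 h; 100% = carrier-treated control wells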); settings: SK-BR-3 viability, CellTiter-Glo luminescence, at 10 µM, stronger effect = lower value
[4] = HUVEC growth inhibition – cell-based, human, primary screen (AID 575;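 active = viability at or below 30% in both replicate assays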;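 note: 100% = median of untreated cell wells with 0.1% DMSO on each plate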); settings: HUVEC proliferation, CellTiter-Glo luminescence, 72 h; at 10 µM; stronger effect = lower value
How it was run: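 Test system – primary HUVEC, no more than 12 passages · Dosing – one dose, 10 µM final, 0.1% DMSO · Times – 72 h treatment at 37 °C · Measured by – ATP-based CellTiter-Glo luminescent read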

[5] = H69AR cell proliferation blockers – human, duplicate replicates, primary screen (AID 580;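 active = viability at or under a set limit in both replicates, limit being median viability minus 3 SD, cut at about 48% in these data, passing the limit was not always enough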;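 note: 100% = mean luminescence of untreated wells and 0% = no signal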); settings: H69AR lung tumor cells viability, ATP luminescence, 72 h; at 10 µM; stronger effect = lower value
[6] = MRP1 drug-resistance reversers in H69AR cells – cell-based, doxorubicin co-treatment, pilot screen (AID 601;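 active = viability loss from added drug above about 55%, and viability with drug at most 40%, in both replicates, limit read from the data, passing the limit was not always enough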); settings: CellTiter-Glo, 72 h, at 10 µM; for differential viability (reversal): stronger effect = higher value
[7] = yeast transport mutant growth inhibition pilot in 384-well plates, post-Golgi transport modulator project (AID 636; in the data active = inhibition above about 31%); settings: absorbance 615 nm, about 18 h, stronger effect = higher value
[8] = growth suppression of yeast trafficking mutant, preliminary HTS, modulators of trafficking downstream of Golgi apparatus project, 1536-format plate, OD 615 nm (AID 637); settings: yeast transport mutant growth, absorbance 615 nm, 18 h; stronger effect = higher value
[9] = H69AR cells + 2 uM doxorubicin, measured here: viability with 2 uM doxorubicin, stronger effect = lower value
[10] = H69AR cells, compound alone cytotoxicity

In the case of `CC(C)(C)NC(=O)NC(=O)COc1ccccc1C#N`, the viability [1] is reported as 104%, the Her2 level [2] is reported as 90.5% (inactive) and the viability [3] is reported as 104% (inactive). The viability [4] was 108% (inactive), the viability [5] was 106% (inactive) and the differential viability (reversal) ([6]; H69AR cells + 2 uM doxorubicin) was 25.7% (inactive). The viability [6, 9] was 80.7%, the viability [6, 10] was 106% and the inhibition [7] was -6.49% (inactive). The inhibition [8] was -2.38% (inactive).
In the case of `CC1(C)CC(CCNC(=O)c2ccco2)CC(C)(C)N1`, the viability [1] is reported as 106%, the Her2 level [2] is reported as 92% (inactive) and the viability [3] is reported as 106% (inactive). For the same compound, the viability [4] was 84.2% (inactive), the viability [5] was 98.8% (inactive) and the differential viability (reversal) ([6]; H69AR cells + 2 uM doxorubicin) was 2.95% (inactive). For the same compound, the viability [6, 9] was 95.8%, the viability [6, 10] was 98.8% and the inhibition [7] was -3.73% (inactive). The inhibition [8] was -4.76% (inactive).
For `Cc1ccc(-n2c(Cn3cnc4ccccc43)nnc2SCC(=O)O)cc1`, the viability [1] was 102%, the Her2 level [2] was 108% (inactive) and the viability [3] was 102% (inactive). For the same compound, the viability [4] was 94.3% (inactive), the viability [5] was 97.7% (inactive) and the differential viability (reversal) ([6]; H69AR cells + 2 uM doxorubicin) was 5.34% (inactive). The viability [6, 9] was 92.3%, the viability [6, 10] was 97.7% and the inhibition [7] was -4.13% (inactive). For the same compound, the inhibition [8] was 24.3% (inactive).
For `Cc1oc(C(=O)O)cc1CSCc1cc(C(=O)O)c(C)o1`, the viability [1] was 104%, the Her2 level [2] was 94.5% (inactive) and the viability [3] was 104% (inactive). The viability [4] was 92.9% (inactive), the viability [5] was 103% (inactive) and the differential viability (reversal) ([6]; H69AR cells + 2 uM doxorubicin) was 1.31% (inactive). For the same compound, the viability [6, 9] was 102%, the viability [6, 10] was 103% and the inhibition [7] was -3.51% (inactive). For the same compound, the inhibition [8] was -1.48% (inactive).
With `COc1ccc(S(=O)(=O)NCC(=O)N(CC(=O)NCC2CCCO2)c2ccccc2C)cc1` (stereo not given) the viability [1] was 123%, the Her2 level [2] was 82% (inactive) and the viability [3] was 123% (inactive). The viability [4] was 107% (inactive), the viability [5] was 83.4% (inactive) and the differential viability (reversal) ([6]; H69AR cells + 2 uM doxorubicin) was 7.01% (inactive). The viability [6, 9] was 76.4%, the viability [6, 10] was 83.4% and the inhibition [7] was -3.73% (inactive). The inhibition [8] was -0.32% (inactive).
For `CCCn1c(NCc2ccc3c(c2)OCO3)nc2ccccc21`, the viability [1] was 94%, the Her2 level [2] was 85% (inactive) and the viability [3] was 94% (inactive). The viability [4] was 80.1% (inactive), the viability [5] was 97.2% (inactive) and the differential viability (reversal) ([6]; H69AR cells + 2 uM doxorubicin) was 12.3% (inactive). For the same compound, the viability [6, 9] was 84.9%, the viability [6, 10] was 97.2% and the inhibition [7] was -5.6% (inactive). For the same compound, the inhibition [8] was -1.13% (inactive).
For `COC(=O)c1ccc(NC(=O)C2CC(=O)N(c3cc(C)ccc3C)C2)cc1` (stereo not given), the viability [1] was 97%, the Her2 level [2] was 99.5% (inactive) and the viability [3] was 97% (inactive). The viability [4] was 96.3% (inactive), the viability [5] was 89.8% (inactive) and the differential viability (reversal) ([6]; H69AR cells + 2 uM doxorubicin) was 3.6% (inactive). The viability [6, 9] was 86.2%, the viability [6, 10] was 89.8% and the inhibition [7] was -1.76% (inactive). For the same compound, the inhibition [8] was 13.7% (inactive).
With `CCOC(=O)C(NCc1ccccc1OC)(NC(C)=O)C(F)(F)F` (stereo not given) the viability [1] was 116%, the Her2 level [2] was 91% (inactive) and the viability [3] was 116% (inactive). The viability [4] was 98.8% (inactive), the viability [5] was 91.8% (inactive) and the differential viability (reversal) ([6]; H69AR cells + 2 uM doxorubicin) was 1.75% (inactive). For the same compound, the viability [6, 9] was 90.1%, the viability [6, 10] was 91.8% and the inhibition [7] was -2.6% (inactive). For the same compound, the inhibition [8] was -0.63% (inactive).
For `COc1ccc(S(=O)(=O)n2ccnc2)c2cccnc12`, the viability [1] was 94.5%, the Her2 level [2] was 110% (inactive) and the viability [3] was 94.5% (inactive). The viability [4] was 90.7% (inactive), the viability [5] was 96.1% (inactive) and the differential viability (reversal) ([6]; H69AR cells + 2 uM doxorubicin) was -0.965% (inactive). For the same compound, the viability [6, 9] was 97.1%, the viability [6, 10] was 96.1% and the inhibition [7] was -2.13% (inactive). For the same compound, the inhibition [8] was -4.1% (inactive).
With `CCOC(=O)c1[nH]c2ccc(Br)cc2c1NC(=O)CNC` the viability [1] was 93%, the Her2 level [2] was 99.5% (inactive) and the viability [3] was 93% (inactive). For the same compound, the viability [4] was 101% (inactive), the viability [5] was 87.3% (inactive) and the differential viability (reversal) ([6]; H69AR cells + 2 uM doxorubicin) was -0.115% (inactive). The viability [6, 9] was 87.5%, the viability [6, 10] was 87.3% and the inhibition [7] was -2.37% (inactive). The inhibition [8] was 8.85% (inactive).
With `COc1ccc(CC(NC(C)=O)C(=O)N2CCN(C(=O)N(C(C)C)C(C)C)CC2)cc1` (stereo not given) the viability [1] was 90.5%, the Her2 level [2] was 110% (inactive) and the viability [3] was 90.5% (inactive). For the same compound, the viability [4] was 94.5% (inactive), the viability [5] was 94.2% (inactive) and the differential viability (reversal) ([6]; H69AR cells + 2 uM doxorubicin) was 5.88% (inactive). For the same compound, the viability [6, 9] was 88.3%, the viability [6, 10] was 94.2% and the inhibition [7] was -5.13% (inactive). For the same compound, the inhibition [8] was -12.8% (inactive).
In the case of `C/C(N)=C(/C#N)C(=O)CSc1nnc(Nc2c(C)cccc2C)s1`, the viability [1] is reported as 108%, the Her2 level [2] is reported as 79.5% (inactive) and the viability [3] is reported as 108% (inactive). The viability [4] was 93.7% (inactive), the viability [5] was 103% (inactive) and the differential viability (reversal) ([6]; H69AR cells + 2 uM doxorubicin) was 28.5% (inactive). For the same compound, the viability [6, 9] was 74.6%, the viability [6, 10] was 103% and the inhibition [7] was -2.84% (inactive). For the same compound, the inhibition [8] was 3.02% (inactive).
For `CCNC(=O)N(C)c1nncnc1C(=O)NC`, the viability [1] was 85%, the Her2 level [2] was 88% (inactive) and the viability [3] was 85% (inactive). The viability [4] was 89.8% (inactive), the viability [5] was 95.8% (inactive) and the differential viability (reversal) ([6]; H69AR cells + 2 uM doxorubicin) was 6.2% (inactive). For the same compound, the viability [6, 9] was 89.6%, the viability [6, 10] was 95.8% and the inhibition [7] was -3.6% (inactive). For the same compound, the inhibition [8] was 5.57% (inactive).
For `CC(=O)C1=C(O)C(=O)N(Cc2ccco2)C1c1ccc(F)cc1` (stereo not given), the viability [1] was 102%, the Her2 level [2] was 110% (inactive) and the viability [3] was 102% (inactive). The viability [4] was 123% (inactive), the viability [5] was 109% (inactive) and the differential viability (reversal) ([6]; H69AR cells + 2 uM doxorubicin) was 8.52% (inactive). For the same compound, the viability [6, 9] was 100%, the viability [6, 10] was 109% and the inhibition [7] was 1.07% (inactive). The inhibition [8] was -5% (inactive).
In the case of `CN(C)CCCNC(=O)c1ccc(CN(c2ccccc2)S(C)(=O)=O)cc1`, the viability [1] is reported as 97.5%, the Her2 level [2] is reported as 96% (inactive) and the viability [3] is reported as 97.5% (inactive). For the same compound, the viability [4] was 86.4% (inactive), the viability [5] was 92.1% (inactive) and the differential viability (reversal) ([6]; H69AR cells + 2 uM doxorubicin) was 3.06% (inactive). The viability [6, 9] was 89%, the viability [6, 10] was 92.1% and the inhibition [7] was 0.91% (inactive). The inhibition [8] was -7.87% (inactive).
With `Cc1nnc(NC(=O)Nc2cccc(Cl)c2)s1` the viability [1] was 86%, the Her2 level [2] was 89.5% (inactive) and the viability [3] was 86% (inactive). The viability [4] was 76.8% (inactive), the viability [5] was 63% (inactive) and the differential viability (reversal) ([6]; H69AR cells + 2 uM doxorubicin) was -21% (inactive). For the same compound, the viability [6, 9] was 84.1%, the viability [6, 10] was 63% and the inhibition [7] was -6.18% (inactive). For the same compound, the inhibition [8] was -4.03% (inactive).
